Test results as given in ChEMBL document CHEMBL3124843, “Synthesis, cytostatic, antimicrobial, and anti-HCV activity of 6-substituted 7-(het)aryl-7-deazapurine ribonucleosides” (J Med Chem, 2014).
pEC50, pIC50: −log10 of the molar value. Activity calls are given as the source filed them. How the calls were made is not given here.

How the values were obtained:
Escherichia coli [1] = assay: Antibacterial activity against Escherichia coli CCM 3954 after 24 hrs; type: functional, organism-based
HCT-116 [2] = assay: Cytostatic activity against human HCT116 cells after 72 hrs by MTT assay; type: functional, cell-based; conditions: HCT-116, 72 h
Procedure, shortened: (§1)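 IC50 is the concentration that cuts cell growth by 50%, read by quantitative metabolic MTT staining after a 3-day treatment. The resistant sublines were made by raising the concentration of the cytotoxic drug step by step. CEM-DNR-bulk (daunorubicin-selected) stably overexpresses mrp-1. K562-TAX (paclitaxel-selected) expresses only mdr-1. HCT116p53−/− carries null p53 alleles. BJ and MRC-5 are nonmalignant fibroblasts.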

Staphylococcus aureus [3] = assay: Antibacterial activity against Staphylococcus aureus CCM 3953 after 24 hrs; type: functional, organism-based
HCT-116 [4] = assay: Cytostatic activity against p53-deficient human HCT116 cells after 72 hrs by MTT assay; type: functional, cell-based; conditions: HCT-116, 72 h; procedure, shortened: as §1
[5] = test system: Staphylococcus haemolyticus; assay: Antibacterial activity against methicillin-resistant Staphylococcus haemolyticus A/16568 after 24 hrs; type: functional, organism-based
Candida albicans = assay: Antifungal activity against Candida albicans after 48 hrs; type: functional, organism-based
Hepatitis C virus [6] = assay: Antiviral activity against Hepatitis C virus subtype 1b infected in human HuH7 cells; type: functional, organism-based, Hepacivirus hominis; conditions: genotype 1b, Huh-7
K562 [7] = assay: Cytostatic activity against paclitaxel-resistant human K562 cells after 72 hrs by MTT assay; type: functional, cell-based; conditions: K562, 72 h; procedure, shortened: as §1
HepG2 = assay: Antiproliferative activity against human HepG2 cells after 72 hrs by XTT assay; type: functional, cell-based; conditions: HepG2, 72 h
[8] = Cytotoxicity against human HuH7 cells infected with Hepatitis C virus subtype 1b; type: cell-based, Huh-7
HL-60 = assay: Antiproliferative activity against human HL60 cells after 72 hrs by XTT assay; type: functional, cell-based; conditions: HL-60, 72 h
Procedure, shortened: (§2)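 Antiproliferative test on HL-60 promyelocytic leukemia and HeLa S3 cervical carcinoma cells growing in liquid suspension.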

K562 [9] = assay: Cytostatic activity against human K562 cells after 72 hrs by MTT assay; type: functional, cell-based; conditions: K562, 72 h; procedure, shortened: as §1
MRC5 = assay: Cytostatic activity against human MRC5 cells after 72 hrs by MTT assay; type: ADME, cell-based; conditions: MRC5, 72 h; procedure, shortened: as §1
Escherichia coli [10] = assay: Antibacterial activity against multi-resistant Escherichia coli C/16702 after 24 hrs; type: functional, organism-based
[11] = Cytostatic activity against human CEM-DNR-bulk cells after 72 hrs by MTT assay; type: functional, cell-based; procedure, shortened: as §1
BJ = assay: Cytostatic activity against human BJ cells after 72 hrs by MTT assay; type: ADME, cell-based; procedure, shortened: as §1
Staphylococcus aureus [12] = assay: Antibacterial activity against methicillin-resistant Staphylococcus aureus MRSA 4591 after 24 hrs; type: functional, organism-based
Candida tropicalis = assay: Antifungal activity against Candida tropicalis after 48 hrs; type: functional, organism-based
[13] = Antiproliferative activity against human HeLaS3 cells after 72 hrs by XTT assay; type: functional, cell-based; conditions: HeLa S3, 72 h; procedure, shortened: as §2
Pseudomonas aeruginosa [14] = assay: Antibacterial activity against Pseudomonas aeruginosa CCM 3955 after 24 hrs; type: functional, organism-based
Pichia kudriavzevii = assay: Antifungal activity against Candida crusei after 48 hrs; type: functional, organism-based
[15] = Cytotoxicity against human HuH7 cells infected with Hepatitis C virus subtype 2a; type: cell-based, Huh-7
CCRF-CEM = assay: Cytostatic activity against human CCRF-CEM cells after 72 hrs by MTT assay; type: functional, cell-based; procedure, shortened: as §1
Hepatitis C virus [16] = assay: Antiviral activity against Hepatitis C virus subtype 2a infected in human HuH7 cells; type: functional, organism-based, Hepacivirus hominis; conditions: genotype 2a, Huh-7
Enterococcus faecalis = assay: Antibacterial activity against Enterococcus faecalis CCM 4224 after 24 hrs; type: functional, organism-based
A549 = assay: Cytostatic activity against human A549 cells after 72 hrs by MTT assay; type: functional, cell-based; conditions: A549, 72 h; procedure, shortened: as §1
Pseudomonas aeruginosa [17] = assay: Antibacterial activity against multi-resistant Pseudomonas aeruginosa A/16575 after 24 hrs; type: functional, organism-based
Candida parapsilosis = assay: Antifungal activity against Candida parapsilosis after 48 hrs; type: functional, organism-based

Compound	Activity (Escherichia coli [1])	pIC50 (HCT-116 [2])	Activity (Staphylococcus aureus [3])	pIC50 (HCT-116 [4])	Activity [5]	Activity (Candida albicans)	pEC50 (Hepatitis C virus [6])	pIC50 (K562 [7])	pIC50 (HepG2)	CC50 [8] [µM]	pIC50 (HL-60)	pIC50 (K562 [9])	pIC50 (MRC5)	Activity (Escherichia coli [10])	pIC50 [11]	pIC50 (BJ)	Activity (Staphylococcus aureus [12])	Activity (Candida tropicalis)	pIC50 [13]	Activity (Pseudomonas aeruginosa [14])	further results
C#Cc1cn([C@@H]2O[C@H](CO)[C@@H](O)[C@H]2O)c2ncnc(OC)c12	inactive	5.39	inactive	5.29	inactive	inactive	6.74	6.42	4.90	> 44	6.72	6.52	< 4.00	inactive	5.46	4.01	inactive	inactive	5.76	inactive	Activity (Pichia kudriavzevii): inactive; CC50 [15]: > 44 µM; pIC50 (CCRF-CEM): < 4.70; pEC50 (Hepatitis C virus [16]): < 4.36; Activity (Enterococcus faecalis): inactive; pIC50 (A549): 5.09; Activity (Pseudomonas aeruginosa [17]): inactive; Activity (Candida parapsilosis): inactive
Nc1nc2c(c(-c3ccccc3)cn2[C@@H]2O[C@H](CO)[C@@H](O)[C@H]2O)c(=O)[nH]1	inactive	< 4.70	inactive	< 4.70	inactive	inactive	< 4.36	< 4.70	< 4.70	> 44	< 4.70	< 4.70	< 4.00	inactive	< 4.70	< 4.00	inactive	inactive	< 4.70	inactive	Activity (Pichia kudriavzevii): inactive; CC50 [15]: > 44 µM; pIC50 (CCRF-CEM): < 4.00; pEC50 (Hepatitis C virus [16]): < 4.36; Activity (Enterococcus faecalis): inactive; pIC50 (A549): < 4.00; Activity (Pseudomonas aeruginosa [17]): inactive; Activity (Candida parapsilosis): inactive
Cc1ncnc2c1c(-c1ccoc1)cn2[C@@H]1O[C@H](CO)[C@@H](O)[C@H]1O	inactive	< 4.70	inactive	< 4.70	inactive	inactive	5.35	< 4.70	5.27	> 44	< 4.82	< 4.70	4.01	inactive	< 4.70	4.05	inactive	inactive	< 4.70	inactive	Activity (Pichia kudriavzevii): inactive; CC50 [15]: > 44 µM; pIC50 (CCRF-CEM): < 4.70; pEC50 (Hepatitis C virus [16]): < 4.36; Activity (Enterococcus faecalis): inactive; pIC50 (A549): < 4.70; Activity (Pseudomonas aeruginosa [17]): inactive; Activity (Candida parapsilosis): inactive
CSc1ncnc2c1ccn2[C@@H]1O[C@H](CO)[C@@H](O)[C@H]1O	inactive	< 4.70	inactive	< 4.70	inactive	inactive	4.52	7.00	< 4.70	> 44	5.14	< 4.70	< 4.00	inactive	5.44	< 4.00	inactive	inactive	4.92	inactive	Activity (Pichia kudriavzevii): inactive; CC50 [15]: > 44 µM; pIC50 (CCRF-CEM): < 4.70; pEC50 (Hepatitis C virus [16]): < 4.36; Activity (Enterococcus faecalis): inactive; pIC50 (A549): < 4.70; Activity (Pseudomonas aeruginosa [17]): inactive; Activity (Candida parapsilosis): inactive
Cc1nc(N)c2ccn([C@@H]3O[C@H](CO)[C@@H](O)[C@H]3O)c2n1	inactive	< 4.70	inactive	< 4.70	inactive	inactive	< 4.36	< 4.70	< 4.70	> 44	< 4.70	< 4.70	< 4.00	inactive	< 4.70	< 4.00	inactive	inactive	< 4.70	inactive	Activity (Pichia kudriavzevii): inactive; CC50 [15]: > 44 µM; pIC50 (CCRF-CEM): < 4.70; pEC50 (Hepatitis C virus [16]): < 4.36; Activity (Enterococcus faecalis): inactive; pIC50 (A549): < 4.00; Activity (Pseudomonas aeruginosa [17]): inactive; Activity (Candida parapsilosis): inactive
CSc1ncnc2c1c(-c1cc3ccccc3o1)cn2[C@@H]1O[C@H](CO)[C@@H](O)[C@H]1O	inactive	< 4.70	inactive	< 4.70	inactive	inactive	5.10	< 4.70	< 4.70	> 44	5.92	4.76	4.15	inactive	< 4.70	4.17	inactive	inactive	5.71	inactive	Activity (Pichia kudriavzevii): inactive; CC50 [15]: > 44 µM; pIC50 (CCRF-CEM): < 4.70; pEC50 (Hepatitis C virus [16]): 4.53; Activity (Enterococcus faecalis): inactive; pIC50 (A549): < 4.70; Activity (Pseudomonas aeruginosa [17]): inactive; Activity (Candida parapsilosis): inactive
CN(C)c1ncnc2c1c(-c1ccoc1)cn2[C@@H]1O[C@H](CO)[C@@H](O)[C@H]1O	inactive	< 4.70	inactive	< 4.70	inactive	inactive	5.10	4.83	4.90	> 44	5.94	5.81	< 4.00	inactive	< 4.70	4.00	inactive	inactive	5.04	inactive	Activity (Pichia kudriavzevii): inactive; CC50 [15]: > 44 µM; pIC50 (CCRF-CEM): 4.88; pEC50 (Hepatitis C virus [16]): < 4.36; Activity (Enterococcus faecalis): inactive; pIC50 (A549): < 4.70; Activity (Pseudomonas aeruginosa [17]): inactive; Activity (Candida parapsilosis): inactive
CSc1ncnc2c1c(-c1ccccc1)cn2[C@@H]1O[C@H](CO)[C@@H](O)[C@H]1O	inactive	< 4.70	inactive	< 4.70	inactive	inactive	4.63	< 4.70	< 4.70	> 44	< 4.70	< 4.70	< 4.00	inactive	< 4.70	< 4.00	inactive	inactive	< 4.70	inactive	Activity (Pichia kudriavzevii): inactive; CC50 [15]: > 44 µM; pIC50 (CCRF-CEM): < 4.70; pEC50 (Hepatitis C virus [16]): < 4.36; Activity (Enterococcus faecalis): inactive; pIC50 (A549): < 4.70; Activity (Pseudomonas aeruginosa [17]): inactive; Activity (Candida parapsilosis): inactive
CSc1ncnc2c1c(I)cn2[C@@H]1O[C@H](CO)[C@@H](O)[C@H]1O	inactive	< 4.70	inactive	< 4.70	inactive	inactive	4.72	5.11	< 4.70	> 44	7.30	4.98	< 4.00	inactive	< 4.70	4.06	inactive	inactive	6.60	inactive	Activity (Pichia kudriavzevii): inactive; CC50 [15]: > 44 µM; pIC50 (CCRF-CEM): < 4.70; pEC50 (Hepatitis C virus [16]): < 4.36; Activity (Enterococcus faecalis): inactive; pIC50 (A549): < 4.70; Activity (Pseudomonas aeruginosa [17]): inactive; Activity (Candida parapsilosis): inactive
